Assays:
[1] = target: T1, Beta-galactoside alpha-2,6-sialyltransferase 1 (Homo sapiens) (UniProt P15907); experiment: Inhibition of recombinant human N-terminal His-tagged ST6Gal-1 (44 to 406 residues) at 1 uM using CMP-Neu5Ac as substrate […] by UV/RP-HPLC method
T1 sequence (whole entry): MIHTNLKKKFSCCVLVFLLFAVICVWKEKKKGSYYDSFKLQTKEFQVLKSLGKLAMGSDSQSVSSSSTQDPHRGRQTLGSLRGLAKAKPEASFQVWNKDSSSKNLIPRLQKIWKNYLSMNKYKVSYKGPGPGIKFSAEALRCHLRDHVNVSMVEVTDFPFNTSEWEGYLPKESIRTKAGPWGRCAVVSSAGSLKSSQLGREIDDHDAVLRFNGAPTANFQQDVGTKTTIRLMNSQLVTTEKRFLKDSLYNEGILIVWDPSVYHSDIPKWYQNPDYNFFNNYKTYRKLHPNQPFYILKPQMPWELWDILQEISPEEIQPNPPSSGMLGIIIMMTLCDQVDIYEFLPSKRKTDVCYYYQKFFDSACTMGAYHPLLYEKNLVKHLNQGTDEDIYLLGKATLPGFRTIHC
In short: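 hST6Gal-I (aa 44-406), 80 ng per reaction, in pH 6.5 Mes buffer with 2 mM MnCl2 and 0.5% Triton X-100. Inhibitor at 1 µM with CMP-Neu5Ac (250 µM stock) and p-nitrophenyl LacNAc acceptor (5 mM stock), 37 °C, 30 min. Quenched by water and 95 °C for 2 min. Product read by RP-HPLC at 300 nm; donor consumption kept below 15%. Duplicates averaged.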

[2] = target: T2, Beta-galactoside alpha-2,6-sialyltransferase 1 (Homo sapiens, UniProt P15907); experiment: Inhibition of recombinant human N-terminal His-tagged ST6Gal-1 (44 to 406 residues) using CMP-Neu5Ac as substrate […] by UV/RP-HPLC method
T2 sequence (P15907 whole entry): T1 sequence (whole entry)

[3] = target: T1, Beta-galactoside alpha-2,6-sialyltransferase 1 (Homo sapiens); experiment: Inhibition of recombinant human ST6Gal-1 (44 to 406 residues) assessed as ratio of CMP-Neu5Ac Km to compound Ki […] by UV/RP-HPLC method

| SMILES | inhibition [1] [%] | Ki [2] [nM] | Ratio [3] |
| --- | --- | --- | --- |
| Nc1ccn([C@@H]2O[C@H](COP(=O)(O)O[C@@H](c3cccc(Oc4ccccc4)c3)P(=O)(O)O)[C@@H](O)[C@H]2O)c(=O)n1 | 87.6 | 19 | 2190 |
| Nc1ccn([C@@H]2O[C@H](COP(=O)(O)OC(C3CCCC3)P(=O)(O)O)[C@@H](O)[C@H]2O)c(=O)n1 (some centres undefined) | – | – | 7.1 |
| CC(=O)N[C@H]1[C@H](Oc2ccccc2)OC(C(OP(=O)(O)OC[C@H]2O[C@@H](n3ccc(N)nc3=O)[C@H](O)[C@@H]2O)P(=O)(O)O)=C[C@@H]1O (stereo in doubt; 1-h) [listing 1 of 2 here] | – | 29 | – |
| CC(=O)N[C@H]1[C@H](Oc2ccccc2)OC(C(OP(=O)(O)OC[C@H]2O[C@@H](n3ccc(N)nc3=O)[C@H](O)[C@@H]2O)P(=O)(O)O)=C[C@@H]1O (stereo in doubt; 1-h) [listing 2 of 2 here] | – | – | 1580 |
| CC(=O)N[C@H]1[C@H](Oc2ccccc2)OC(C(OP(=O)(O)OC[C@H]2O[C@@H](n3ccc(N)nc3=O)[C@H](O)[C@@H]2O)P(=O)(O)O)=C[C@@H]1O (stereo in doubt; 1-l) [listing 1 of 2 here] | – | 690 | – |
| CC(=O)N[C@H]1[C@H](Oc2ccccc2)OC(C(OP(=O)(O)OC[C@H]2O[C@@H](n3ccc(N)nc3=O)[C@H](O)[C@@H]2O)P(=O)(O)O)=C[C@@H]1O (stereo in doubt; 1-l) [listing 2 of 2 here] | – | – | 67 |
| Nc1ccn([C@@H]2O[C@H](COP(=O)(O)OC(c3ccccc3)P(=O)(O)O)[C@@H](O)[C@H]2O)c(=O)n1 (stereo in doubt; 2h) [listing 1 of 2 here] | – | 200 | – |
| Nc1ccn([C@@H]2O[C@H](COP(=O)(O)OC(c3ccccc3)P(=O)(O)O)[C@@H](O)[C@H]2O)c(=O)n1 (stereo in doubt; 2h) [listing 2 of 2 here] | – | – | 230 |
| Nc1ccn([C@@H]2O[C@H](COP(=O)(O)OC(c3ccccc3)P(=O)(O)O)[C@@H](O)[C@H]2O)c(=O)n1 (stereo in doubt; 2l) [listing 1 of 2 here] | – | 1000 | – |
| Nc1ccn([C@@H]2O[C@H](COP(=O)(O)OC(c3ccccc3)P(=O)(O)O)[C@@H](O)[C@H]2O)c(=O)n1 (stereo in doubt; 2l) [listing 2 of 2 here] | – | – | 46 |
| CC(=O)NC[C@@H]1CCC(OP(=O)(O)OC[C@H]2O[C@@H](n3ccc(N)nc3=O)[C@H](O)[C@@H]2O)(P(=O)(O)O)[C@H]1OCc1ccccc1 (stereo in doubt; 4-h) | – | – | 1490 |
| CC(=O)NC[C@@H]1CCC(OP(=O)(O)OC[C@H]2O[C@@H](n3ccc(N)nc3=O)[C@H](O)[C@@H]2O)(P(=O)(O)O)[C@H]1OCc1ccccc1 (stereo in doubt; 4-l) | – | – | 87 |
| Nc1ccn([C@@H]2O[C@H](COP(=O)(O)OC(CNC(=O)c3ccccc3)P(=O)(O)O)[C@@H](O)[C@H]2O)c(=O)n1 (stereo in doubt; 5a-l) [listing 1 of 2 here] | – | 174 | – |
| Nc1ccn([C@@H]2O[C@H](COP(=O)(O)OC(CNC(=O)c3ccccc3)P(=O)(O)O)[C@@H](O)[C@H]2O)c(=O)n1 (stereo in doubt; 5a-l) [listing 2 of 2 here] | 61.7 | – | 239 |
| Nc1ccn([C@@H]2O[C@H](COP(=O)(O)OC(CNC(=O)c3ccccc3)P(=O)(O)O)[C@@H](O)[C@H]2O)c(=O)n1 (stereo in doubt; 5a-s) [listing 1 of 2 here] | – | 16 | – |
| Nc1ccn([C@@H]2O[C@H](COP(=O)(O)OC(CNC(=O)c3ccccc3)P(=O)(O)O)[C@@H](O)[C@H]2O)c(=O)n1 (stereo in doubt; 5a-s) [listing 2 of 2 here] | 88.9 | – | 2600 |
| Nc1ccn([C@@H]2O[C@H](COP(=O)(O)OC(C(=O)Nc3ccccc3)P(=O)(O)O)[C@@H](O)[C@H]2O)c(=O)n1 (stereo in doubt; 5b-l) [listing 1 of 2 here] | – | 122 | – |

| SMILES | inhibition [1] [%] | Ki [2] [nM] | Ratio [3] |
| --- | --- | --- | --- |
| Nc1ccn([C@@H]2O[C@H](COP(=O)(O)OC(C(=O)Nc3ccccc3)P(=O)(O)O)[C@@H](O)[C@H]2O)c(=O)n1 (stereo in doubt; 5b-l) [listing 2 of 2 here] | 67.7 | – | 341 |
| Nc1ccn([C@@H]2O[C@H](COP(=O)(O)OC(C(=O)Nc3ccccc3)P(=O)(O)O)[C@@H](O)[C@H]2O)c(=O)n1 (stereo in doubt; 5b-s) [listing 1 of 2 here] | – | 106 | – |
| Nc1ccn([C@@H]2O[C@H](COP(=O)(O)OC(C(=O)Nc3ccccc3)P(=O)(O)O)[C@@H](O)[C@H]2O)c(=O)n1 (stereo in doubt; 5b-s) [listing 2 of 2 here] | 69.7 | – | 393 |
| Nc1ccn([C@@H]2O[C@H](COP(=O)(O)OC(C(=O)N3CCCC3)P(=O)(O)O)[C@@H](O)[C@H]2O)c(=O)n1 (stereo in doubt; 5c-S) [listing 1 of 2 here] | – | 60 | – |
| Nc1ccn([C@@H]2O[C@H](COP(=O)(O)OC(C(=O)N3CCCC3)P(=O)(O)O)[C@@H](O)[C@H]2O)c(=O)n1 (stereo in doubt; 5c-S) [listing 2 of 2 here] | 77 | – | 694 |
| Nc1ccn([C@@H]2O[C@H](COP(=O)(O)OC(C(=O)N3CCCC3)P(=O)(O)O)[C@@H](O)[C@H]2O)c(=O)n1 (stereo in doubt; 5c-l) [listing 1 of 2 here] | – | 165 | – |
| Nc1ccn([C@@H]2O[C@H](COP(=O)(O)OC(C(=O)N3CCCC3)P(=O)(O)O)[C@@H](O)[C@H]2O)c(=O)n1 (stereo in doubt; 5c-l) [listing 2 of 2 here] | 65.7 | – | 252 |
| Nc1ccn([C@@H]2O[C@H](COP(=O)(O)OC(C(=O)N3CCCCC3)P(=O)(O)O)[C@@H](O)[C@H]2O)c(=O)n1 (stereo in doubt; 5d-l) [listing 1 of 2 here] | – | 45 | – |
| Nc1ccn([C@@H]2O[C@H](COP(=O)(O)OC(C(=O)N3CCCCC3)P(=O)(O)O)[C@@H](O)[C@H]2O)c(=O)n1 (stereo in doubt; 5d-l) [listing 2 of 2 here] | 80.3 | – | 925 |
| Nc1ccn([C@@H]2O[C@H](COP(=O)(O)OC(C(=O)N3CCCCC3)P(=O)(O)O)[C@@H](O)[C@H]2O)c(=O)n1 (stereo in doubt; 5d-s) [listing 1 of 2 here] | – | 20 | – |
| Nc1ccn([C@@H]2O[C@H](COP(=O)(O)OC(C(=O)N3CCCCC3)P(=O)(O)O)[C@@H](O)[C@H]2O)c(=O)n1 (stereo in doubt; 5d-s) [listing 2 of 2 here] | 86.3 | – | 2080 |
| Nc1ccn([C@@H]2O[C@H](COP(=O)(O)OC(CN3C(=O)CCC3=O)P(=O)(O)O)[C@@H](O)[C@H]2O)c(=O)n1 (stereo in doubt; 5e-l) | 15.1 | – | – |
| Nc1ccn([C@@H]2O[C@H](COP(=O)(O)OC(CN3C(=O)CCC3=O)P(=O)(O)O)[C@@H](O)[C@H]2O)c(=O)n1 (stereo in doubt; 5e-s) [listing 1 of 2 here] | – | 224 | – |
| Nc1ccn([C@@H]2O[C@H](COP(=O)(O)OC(CN3C(=O)CCC3=O)P(=O)(O)O)[C@@H](O)[C@H]2O)c(=O)n1 (stereo in doubt; 5e-s) [listing 2 of 2 here] | 58.8 | – | 186 |
| Nc1ccn([C@@H]2O[C@H](COP(=O)(O)OC(CN3C(=O)c4ccccc4C3=O)P(=O)(O)O)[C@@H](O)[C@H]2O)c(=O)n1 (stereo in doubt; 5f-l) | 14.3 | – | – |
| Nc1ccn([C@@H]2O[C@H](COP(=O)(O)OC(CN3C(=O)c4ccccc4C3=O)P(=O)(O)O)[C@@H](O)[C@H]2O)c(=O)n1 (stereo in doubt; 5f-s) | 34.5 | – | – |

Reference: ChEMBL document CHEMBL4004834, “Transition State-Based Sialyltransferase Inhibitors: Mimicking Oxocarbenium Ion by Simple Amide” (J Med Chem, 2017)
